# Screening data from PubChem.
# Sampled rows, rich in hits. Any-hit rate of the full collection: about 1.4%.
# Vif inh: HIV Vif self-association inhibitors, primary screen, imaging, HEK293T, single point; HEK293T cells, Vif self-association by quenched fluorescence, 24 h; inhibition, % at 7.49 µM; hit rate 0.35% among 340,000; AID 602346, 2012; in the data active means inhibition above about 50%, passing the limit was not always enough; inconclusive means no clear call, values can overlap the other calls; inactive means below about 31%
# CAL PDZ FP-1: CAL PDZ peptide-binding inhibitors, primary screen, biochemical, fluorescence polarization, Cer-tagged CAL PDZ, HTS | AID 504414, 2011 | inhibition, % at 20 µM | purified CAL PDZ, TMR-peptide fluorescence polarization, 1 h | Golgi-associated PDZ and coiled-coil motif-containing protein (Homo sapiens), Q9HD26 | hit rate 0.02% among 330,000;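 active means highest replicate inhibition of at least 40%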;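 further: plate controls were DMSO neutral control wells for no effect and unlabeled competitor peptide control wells for full effect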
#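 Test system: tagged CAL PDZ domain / Buffer or medium: sodium phosphate/NaCl buffer pH 7.4 with TCEP, IgG, Thesit / Reagent: TMR-labelled reporter peptide T*-PRC34 bound in PDZ groove / Compound dosing: single point, 20 µM / Schedule: 1 h incubation at room temperature before polarization reading / Technique: fluorescence polarization (mP) / Benchmarks: unlabelled peptide, DMSO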
# CAL PDZ FP-2: untagged CAL PDZ binding inhibitors, primary screen, biochemical, fluorescence polarization, HTS. Golgi-associated PDZ and coiled-coil motif-containing protein (Homo sapiens), Q9HD26. purified CAL PDZ, TMR-peptide fluorescence polarization, 1 h. inhibition, % at 24.9 µM. hit rate 0.92% among 300,000. AID 602252, 2012;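 active means mean inhibition of at least 30% with at least half of replicates also reaching 30%; inconclusive means no clear call, values can overlap the other calls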;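 further: 0% = DMSO neutral control and 100% = excess unlabeled competitor peptide PRC23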
# PvdQ inh: P. aeruginosa PvdQ acylase inhibitors, primary screen, biochemical, fluorescence, plate reader and imaging, single point; purified PvdQ acylase; inhibition, % at 10 µM; hit rate 0.063% among 340,000; AID 488965, 2010; PvdQ acylase [Pseudomonas aeruginosa LESB58]; in the data active means inhibition above about 30%, passing the limit was not always enough; inconclusive means no clear call, values can overlap the other calls;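 further: 0% = vehicle neutral wells and 100% = reference inhibitor wells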
# N-glyco inh: increase of ERlucT glycosylation luciferase signal, primary screen, N-linked glycosylation inhibitor project, D54 ERlucT cells, luminescence, set 2; D54 ERlucT glycosylation luciferase reporter, 24 h; percent of 100 nM tunicamycin response; hit rate 0.23% among 360,000; reporter increase, % at 12.5 µM; AID 588692, 2011;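 active means mean luciferase reporter signal, scaled so untreated is 0 and the glycosylation-blocking control 100, at or above a set limit in every replicate; inconclusive means mean reaches the limit but not every replicate does; inactive means mean below the limit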;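 further: luciferase carries N-glycosylation sites so blocking glycosylation raises the light; 0% = median of neutral control wells and 100% = median of 100 nM tunicamycin wells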
# CDK5 p35 inh: inhibitors of human CDK5/p35 kinase, primary screen, biochemical, single concentration. Recombinant CDK5/p35, ADP-Glo luminescence, 60 min. hit rate 0.01% among 330,000. inhibition, % at 10 µM. Cyclin-dependent kinase 5 (Homo sapiens) + Cyclin-dependent kinase 5 activator 1 (Homo …;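 active means highest replicate inhibition of at least 50% and at least 75% of replicates reaching 50%; inconclusive means only one of the two criteria met; inactive means both criteria failed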;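 further: plate controls were DMSO neutral control for no effect and GW8510 at 10 µM for full effect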
# Target sequence (Q00535 whole entry, looked up): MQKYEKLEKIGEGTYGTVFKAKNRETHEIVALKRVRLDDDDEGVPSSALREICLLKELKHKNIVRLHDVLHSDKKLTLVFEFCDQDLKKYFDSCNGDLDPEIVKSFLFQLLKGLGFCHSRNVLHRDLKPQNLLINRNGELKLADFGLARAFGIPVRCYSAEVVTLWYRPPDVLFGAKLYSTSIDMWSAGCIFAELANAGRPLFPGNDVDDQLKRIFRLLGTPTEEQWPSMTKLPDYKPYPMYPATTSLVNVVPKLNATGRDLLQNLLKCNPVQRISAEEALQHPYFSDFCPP
# Target sequence (Q15078 whole entry, looked up): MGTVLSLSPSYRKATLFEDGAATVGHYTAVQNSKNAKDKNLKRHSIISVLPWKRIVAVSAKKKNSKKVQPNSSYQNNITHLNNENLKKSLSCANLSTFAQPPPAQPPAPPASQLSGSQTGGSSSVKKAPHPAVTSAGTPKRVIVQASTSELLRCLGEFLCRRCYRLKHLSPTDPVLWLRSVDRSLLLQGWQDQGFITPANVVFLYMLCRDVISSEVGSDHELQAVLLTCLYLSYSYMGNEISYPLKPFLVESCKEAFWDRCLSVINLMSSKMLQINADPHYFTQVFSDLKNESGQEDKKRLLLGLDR
# * hit, by the source's call; ? = inconclusive; / = no result given.
SMILES,Vif inh,CAL PDZ FP-1,CAL PDZ FP-2,PvdQ inh,N-glyco inh,CDK5 p35 inh
Cc1ccc2scc(CN3CCCC3)c2c1,-9,-2,/,38*,-3,4
COc1ccc(-c2nc(CS(=O)(=O)CC(=O)NCCc3ccccc3)c(C)o2)cc1,56*,-2,4,-2,2,1
O=C(CSc1nc2nn(-c3ccccc3)c(=O)c-2c2n1CCCCC2)Nc1ccc(OC(F)F)cc1,0,5,127*,-6,-4,0
O=C(NCCCN1CCCC1=O)c1cc2c(s1)CCCCC2,8,/,80*,-15,1,1
COc1ccc2cc(C(=O)NCc3ccccc3CN3CCCC3)ccc2c1,-1,-3,19,-15,-5,0
COc1cc(OC)cc(C(=O)N(CN2CCCC2=O)c2ccccc2OC)c1,54*,0,-2,-2,1,-1
COc1cc(NC(=O)CNC(=O)Cn2ccc3ccccc3c2=O)cc(OC)c1OC,9,-2,-2,-16,0,1
CC1CC(C)CN(C(=O)C2CCCN(S(=O)(=O)c3cnc[nH]3)C2)C1 (stereo unspecified),2,1,-2,-11,0,-5
O=C(Nc1cccnc1)c1cccc(S(=O)(=O)N2CCc3ccccc32)c1,-4,-3,73*,-13,-2,-2
COc1ccc(Cl)cc1C1=NOC2(CCC2)C(=O)N1Cc1ccc(NC(C)=O)cc1,-7,/,/,/,3,/
COc1ccc(S(=O)(=O)N(C)C[C@H]2Oc3ncc(Br)cc3C(=O)N([C@@H](C)CO)C[C@@H]2C)cc1,-7,/,/,/,0,/
CCN(C(=O)CCc1nnc2ccc(NCc3ccco3)nn12)c1ccccc1,-4,-3,-5,-4,1,0
COc1ccc(CNC(=O)c2cccc3c(-c4cccc(C(N)=O)c4)coc23)cc1OC,-42,/,/,/,60*,/
O=C(Nc1cc(Cl)ccc1Cl)P(=O)(O)c1ccccc1,57*,-1,-1,-20,-1,-2
Cc1nc2ccc(C(=O)NCCc3c[nH]c4ccccc34)cn2c1N(C)C(=O)CCc1ccccc1,54*,/,/,/,-2,/
O=C(COc1ccccc1Cl)Nc1nnc(S(=O)(=O)N2CCCCCC2)s1,/,-3,/,11,1,0
O=CN(c1ccccc1)c1ccc2ccccc2c1,-4,-2,-4,79*,-1,2
CCOC(=O)c1c(C)oc(=O)c(CC)c1O,0,/,/,/,4,/
CC(NC(=O)CCC(=O)c1ccccc1)c1ccc(F)cc1 (stereo unspecified),6,-2,-1,0,-1,-1
NC(=O)c1ccccc1OCC(=O)NS(=O)(=O)c1ccccc1,56*,-2,-3,6,3,-1
CC12CCC(=O)CC1CCC1C2CCC2(C)C1CCC2(O)C(=O)CO (stereo unspecified),17,0,0,15,1,-1
CCOC(=O)c1sc(NC(=O)CSc2nc3c(c(=O)n2-c2ccc(C)cc2)SCC3)c(C(=O)OCC)c1C,/,0,/,1,3,0
O=C(Nc1ccnn1C1CCN(Cc2ccccc2)CC1)C1CCCC1,-5,-1,-3,-7,-2,2
COc1ccc(NC(=S)N2CCN(C/C=C/c3ccccc3)CC2)cc1,-10,0,-2,8,-1,4
Cc1ccc(C(=O)Nc2cc(S(=O)(=O)N3CCOCC3)ccc2N2CCCC2)cc1,0,1,/,-9,45*,-1
SMILES,Vif inh,CAL PDZ FP-1,CAL PDZ FP-2,PvdQ inh,N-glyco inh,CDK5 p35 inh
COc1ccc(Cc2nc3ccc(C(=O)N(C)C(C)c4ccon4)cc3o2)cc1 (stereo unspecified),5,1,34*,-8,-1,0
CCN1CCN(c2nc3c(c(=O)[nH]c(=O)n3C)n2CCSc2nc3ccccc3s2)CC1,6,0,-4,-10,2,0
Cn1c2ccccc2c2cc(/C=N/NC(=O)c3cc(O)cc(O)c3)ccc21,4,-1,-1,1,8,-1
C(=C/c1nccc2c1[nH]c1ccccc12)/c1ccc2c(c1)OCO2,72*,/,-12,-20,0,0
COC(=O)c1cc(S(=O)(=O)NCCc2ccc(C)cc2)c[nH]1,/,-1,/,0,-1,-1
Nc1ccc(Nc2nc(-c3cc4ccccc4oc3=O)cs2)cc1,-5,0,48*,-1,-6,7
COc1ccc(NC(=O)CSc2nnnn2-c2ccc(OC)cc2)cc1,1,-2,0,5,-1,0
COc1cc(/C=N/NC(=O)CSc2ccccn2)ccc1O,0,-1,44*,-8,3,-2
Cn1cccc1C(C#N)c1cccc(F)c1C#N (stereo unspecified),6,-2,2,60*,2,1
Cc1cccc(C)c1-n1nnnc1SCc1nc(N)nc(N(C)C)n1,129*,/,/,/,3,/
CCOc1cc(/C=N/NC(=O)c2ccncc2)cc(Cl)c1OS(C)(=O)=O,-18,-4,54*,-10,-1,/
O=C(CCC(=O)N1CCOCC1)Nc1ccc(Cl)c(Cl)c1,/,-1,-4,-4,/,0
Cc1nc(SCc2nc3ccc(C(=O)c4ccccc4)cc3[nH]2)c2oc3ccccc3c2n1,4,-3,3,-2,-2,0
c1ccc(-c2nc(-n3ccnc3)nc(-n3ccnc3)n2)cc1,-2,-2,-2,-13,27*,-2
O=C1CCNc2ccc(-c3ccccc3)cc21,-5,-2,0,2,0,2
O=C(Nc1ccnn1C1CCN(C2CCC2)CC1)c1ccccc1,5,0,69*,-13,-1,-1
COc1cc(/C=N/Nc2nc(C)cc(C)n2)cc(OC)c1OC,1,14,75*,-9,2,1
